ChEMBL document CHEMBL5260794, “Synthesis and biological evaluation of a new class of benzothiazines as neuroprotective agents” (Eur J Med Chem, 2017)
Activity calls are given as the source filed them. The rule behind the calls is not given here.

Tests used:
Rattus norvegicus [1] = species: Rattus norvegicus; test: Neuroprotective activity against oxygen glucose deprivation/reperfusion-induced Wistar rat cortical brain assessed as concentration required to reduce glutamate release by measuring efficacy window; type: functional
Summary of the method: (§1)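 Male Wistar rat cortical slices (400 μm) in oxygenated ACSF, pH 7.4, 1 h at room temperature, then 30 min at 37 °C. OGD for 30 min in glucose-free ACSF with 11 mM sucrose under 95% N₂/5% CO₂. Compound added in the reoxygenation buffer. Glutamate and LDH release measured. Mean ± SEM of at least four experiments, ANOVA with Dunnett test.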

Rattus norvegicus [2] = species: Rattus norvegicus; test: Neuroprotective activity against oxygen glucose deprivation/reperfusion-induced Wistar rat cortical brain assessed as concentration required to reduce LDH release by measuring efficacy window; type: functional; summary of the method: as §1
SH-SY5Y [3] = test: Neuroprotective activity against glutamate-induced toxicity in human SH-SY5Y cells assessed as cell viability at 10 uM pretreated for 1 hr followed by glutamate challenge measured after 24 hrs by MTT assay; type: functional; details: time 25 hrs, read-out: Activity
Summary of the method: (§2)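 SH-SY5Y cells attached 24 h, then pretreated 1 h with compound (0.1-10 μM) before glutamate 50 mM for 24 h. Viability by MTT. Morphology under phase-contrast microscope, scored by the USP 28 grade scale (0-4). Mean ± SEM of 4 independent experiments run in triplicate or quadruplicate, ANOVA with Dunnett test.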

SH-SY5Y [4] = test: Neuroprotective activity against glutamate-induced toxicity in human SH-SY5Y cells assessed as reduction in sub G0/G1 phase cells at 10 uM pretreated for 1 hr followed by glutamate challenge measured after 24 hrs by propidium staining based flow cytometry; type: functional, cell-based; details: time 25.0 hrs
Summary of the method: (§3)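 SH-SY5Y cells (2.5 x 10⁵ cells/mL) pretreated 1 h with compound, then given glutamate 50 mM for 24 h. Cells fixed in 70% ethanol (30 min, 4 °C), held at -20 °C for at least 24 h, stained with propidium iodide. Flow cytometry on at least 1x10⁴ cells, cell-cycle phases and sub-G₀/G₁ fraction quantified. 4 independent experiments.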

Rattus norvegicus [5] = species: Rattus norvegicus; test: Neuroprotective activity against oxygen glucose deprivation/reperfusion-induced Wistar rat cortical brain assessed as reduction in LDH release relative to control; type: functional; set-up: concentration or dose not given beside the values; summary of the method: as §1
SH-SY5Y [6] = test: Neuroprotective activity against glutamate-induced toxicity in human SH-SY5Y cells assessed as reduction in cell rounding at 10 uM pretreated for 1 hr followed by glutamate challenge measured after 24 hrs by phase-contrast light microscopic analysis; type: functional, cell-based; details: time 25.0 hrs; summary of the method: as §2
SH-SY5Y [7] = test: Neuroprotective activity against glutamate-induced toxicity in human SH-SY5Y cells assessed as reduction in cell detachment at 10 uM pretreated for 1 hr followed by glutamate challenge measured after 24 hrs by phase-contrast light microscopic analysis; type: functional, cell-based; details: time 25.0 hrs; summary of the method: as §2
SH-SY5Y [8] = test: Neuroprotective activity against glutamate-induced toxicity in human SH-SY5Y cells assessed as reduction in grade 2 to 3 toxicity at 10 uM pretreated for 1 hr followed by glutamate challenge measured after 24 hrs by phase-contrast light microscopic analysis; type: functional, cell-based; details: time 25.0 hrs; summary of the method: as §2
SH-SY5Y [9] = test: Neuroprotective activity against glutamate-induced toxicity in human SH-SY5Y cells assessed as reduction in condensed and fragmented nuclei at 10 uM pretreated for 1 hr followed by glutamate challenge measured after 24 hrs by DAPI staining based assay (reference value: 16.9 +/- 1.5%); type: functional, cell-based; details: time 25.0 hrs
Summary of the method: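 Cells pretreated 1 h with compound (0.1-10 μM), then glutamate 50 mM for 24 h. DAPI staining; cells with condensed or fragmented nuclei scored as apoptotic, reported as percentage. Mean ± SEM of 4 independent experiments.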

[10] = Cytotoxicity against human SH-SY5Y cells assessed as cell viability at 10 uM measured after 24 hrs by MTT assay; type: toxicity, cell-based
Summary of the method: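 SH-SY5Y cells (RPMI 1640, 10% FBS, 37 °C, 5% CO₂, exponential growth) seeded 8 x 10⁴ cells/mL and left to attach 24 h, then exposed to compound alone for 24 h. MTT viability read. Morphology graded 0-4 on the USP 28 scale under phase contrast. Compound diluted from DMSO stock in PBS, final DMSO <0.01%.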

SH-SY5Y [11] = test: Neuroprotective activity against glutamate-induced toxicity in human SH-SY5Y cells assessed as reduction in ROS production at 10 uM measured after 24 hrs by DCFH-DA staining based assay relative to control; type: functional; set-up: scale not given: the % may be the effect or the level left
Summary of the method: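 SH-SY5Y cells loaded with DCFH-DA (5 μM, 30 min) and washed before treatment. Pretreated 1 h with compound (0.1-10 μM), then glutamate 50 mM. Fluorescence (ex 485/em 535 nm) read at 1 h or 24 h and expressed as % inhibition of glutamate-induced ROS. 4 independent experiments.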

SH-SY5Y [12] = test: Neuroprotective activity against 6-OHDA-induced toxicity in human SH-SY5Y cells assessed as reduction in condensed and fragmented nuclei at 10 uM pretreated for 1 hr followed by 6-OHDA challenge measured after 2 hrs by DAPI staining based assay relative to control; type: functional; set-up: scale not given: the % may be the effect or the level left; details: time 3 hrs
Summary of the method: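 DAPI staining of SH-SY5Y cells pretreated 1 h with compound at 10 μM, then given 6-OHDA 55 μM for 2 h. Condensed or fragmented nuclei scored as apoptotic. Mean ± SEM of 4 independent experiments.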

SH-SY5Y [13] = test: Neuroprotective activity against 6-OHDA-induced toxicity in human SH-SY5Y cells assessed as reduction in ROS production by DCFH-DA staining based assay; type: functional, cell-based; details: dose 0.1-10 µM
Summary of the method: (§4)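 SH-SY5Y cells loaded with DCFH-DA (5 μM, 30 min) and washed. Pretreated 1 h with compound (0.1-10 μM), then 6-OHDA 55 μM. Fluorescence (ex 485/em 535 nm) read at 1 h or 24 h and expressed as % inhibition of 6-OHDA-induced ROS. 4 independent experiments.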

SH-SY5Y [14] = test: Neuroprotective activity against 6-OHDA-induced toxicity in human SH-SY5Y cells assessed as cell viability at 0.1 uM pretreated for 1 hr followed by 6-OHDA challenge measured after 2 hrs by MTT assay; type: functional, cell-based; details: time 3.0 hrs
SH-SY5Y [15] = test: Neuroprotective activity against 6-OHDA-induced toxicity in human SH-SY5Y cells assessed as reduction in ROS production at 0.1 uM pretreated for 1 hr followed by 6-OHDA challenge measured after 2 hrs by DCFH-DA staining based assay; type: functional, cell-based; details: time 3.0 hrs
Rattus norvegicus [16] = species: Rattus norvegicus; test: Inhibition of transient voltage-dependent sodium current in Wistar rat brain piriform cortex layer at 50 uM by whole cell patch clamp method relative to control; type: functional
SH-SY5Y [17] = test: Neuroprotective activity against glutamate-induced toxicity in human SH-SY5Y cells assessed as reduction in G0/G1 phase cells at 10 uM pretreated for 1 hr followed by glutamate challenge measured after 24 hrs by propidium staining based flow cytometry; type: functional, cell-based; details: time 25.0 hrs; summary of the method: as §3
Rattus norvegicus [18] = species: Rattus norvegicus; test: Inhibition of high voltage-activated calcium current in Wistar rat brain piriform cortex assessed as blockade of barium current by whole cell patch clamp method; type: functional
Summary of the method: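 Acutely dissociated P15-P22 Wistar rat piriform cortex neurons recorded whole-cell at holding -70 mV. 5 mM Ba²⁺ was the charge carrier, with a Cs methanesulfonate pipette. HVA currents evoked by step or ramp protocols from -60 mV. Compound applied by local perfusion (DMSO 0.02-0.67%). Peak I_Ba amplitude tracked over time, and concentration-response fitted with the sum of two Hill functions.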

SH-SY5Y [19] = test: Neuroprotective activity against 6-OHDA-induced toxicity in human SH-SY5Y cells assessed as reduction in ROS production at 0.1 to 10 uM by DCFH-DA staining based assay; type: functional, cell-based; details: dose 0.1-10 µM, TDE = time-dependent effect; summary of the method: as §4
Rattus norvegicus [20] = species: Rattus norvegicus; test: Neuroprotective activity against oxygen glucose deprivation/reperfusion-induced Wistar rat cortical brain assessed as reduction in glutamate release by measuring minimal effective concentration; type: functional; summary of the method: as §1

| Structure (SMILES) | Efficacy (Rattus norvegicus [1]) [µM] | Efficacy (Rattus norvegicus [2]) [µM] | viability at 10 µM (SH-SY5Y [3]) [%] | Activity (SH-SY5Y [4]) | Activity (Rattus norvegicus [5]) [%] | Activity (SH-SY5Y [6]) | Activity (SH-SY5Y [7]) | Activity (SH-SY5Y [8]) | Activity (SH-SY5Y [9]) | viability reduction at 24 h, 10 µM [10] [%] | Activity (SH-SY5Y [11]) [%] | Activity (SH-SY5Y [12]) [%] | Activity (SH-SY5Y [13]) | Activity (SH-SY5Y [14]) | Activity (SH-SY5Y [15]) | inhibition in vivo at 50 µM (Rattus norvegicus [16]) [%] | Activity (SH-SY5Y [17]) | IC50 (Rattus norvegicus [18]) [µM] | Activity (SH-SY5Y [19]) | MEC (Rattus norvegicus [20]) [µM] |
| --- | --- | --- | --- | --- | --- | --- | --- | --- | --- | --- | --- | --- | --- | --- | --- | --- | --- | --- | --- | --- |
| CCN(CC)/C(C)=N/C1=Nc2ccccc2CS1 | 0.1 | 0.1 | 65 | Active | 72.4 | Active | Active | Active | Active | 10 | 20 | >20 | Dose-Dependent Effect | Active | Active | 51.9 | Active | 5.4 | Tde | 0.1 |
| CCCN(CCC)/C(C)=N/C1=Nc2ccccc2CS1 | 0.1 | 0.1 | 65 | Active | 58.2 | Active | Active | Active | Active | 10 | 20 | >20 | Dose-Dependent Effect | Active | Active | 15.9 | Active | 4.4 | Tde | 1 |
